Active and inactive are the calls of the source. The rule behind the calls is not given here.
How the values were obtained:
[1] = Oral bioavailability in rat constant infusion model; format: ADME, organism-based; settings: in vivo
Summary of the method: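 Rat clearance and oral bioavailability derived from a constant infusion model.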

[2] = Clearance in rat at 5 mg/kg; format: ADME, organism-based; design: dose 5 mg/kg; settings: in vivo
[3] = molecular target: Neuronal acetylcholine receptor subunit alpha-7 (Rattus norvegicus) (UniProt Q05941); experiment: Activity at alpha-7 nAChR in Sprague-Dawley rat hippocampal neurons assessed as induction of MLA-inhibited desensitizing inward current at 30 uM relative to (-)-nicotine; format: functional, tissue-based; design: scale not given: the % may be the effect or the level left; settings: Hippocampus
Summary of the method: (§1)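 Rat hippocampal neurons were recorded by whole-cell patch clamp with rapid agonist application. Desensitizing inward currents were measured, and α7 mediation was tested with MLA (10 nM), n = 3.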

[4] = tested on: Rattus norvegicus; experiment: Reversal of amphetamine-induced gating deficit in Sprague-Dawley at 10 mg/kg, iv; format: functional
Summary of the method: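 Anesthetised rats; d-amphetamine 1 mg/kg iv given to disrupt auditory gating recorded in the hippocampal CA3 region (conditioning vs test responses, analogous to human P50). Agonist given iv afterwards; read-out is % gating versus amphetamine-alone. The 10 mg/kg dose was run as a separate experiment. Brain drug levels were measured after the iv doses.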

[5] = molecular target: Beta-1 adrenergic receptor (Homo sapiens) (UniProt P08588); experiment: Inhibition of adrenergic beta-1 receptor at 1 uM
[6] = molecular target: Type-1 angiotensin II receptor (Homo sapiens) (UniProt P30556); experiment: Inhibition of AT1 receptor at 1 uM
[7] = molecular target: Type-2 angiotensin II receptor (Homo sapiens) (UniProt P50052); experiment: Inhibition of AT2 receptor at 1 uM
[8] = molecular target: B2 bradykinin receptor (Homo sapiens) (UniProt P30411); experiment: Inhibition of B2 receptor at 1 uM
[9] = molecular target: Cholecystokinin receptor type A (Homo sapiens) (UniProt P32238); experiment: Inhibition of CCK1 receptor at 1 uM
[10] = molecular target: D(3) dopamine receptor (Homo sapiens) (UniProt P35462); experiment: Inhibition of D3 receptor at 1 uM
[11] = molecular target: D(4) dopamine receptor (Homo sapiens) (UniProt P21917); experiment: Inhibition of D4.4 receptor at 1 uM
[12] = molecular target: D(1B) dopamine receptor (Homo sapiens) (UniProt P21918); experiment: Inhibition of D5 receptor at 1 uM
[13] = Half life in Sprague-Dawley rat liver microsome; format: ADME; settings: liver microsomes
[14] = molecular target: Serotonin 3 (5-HT3) receptor (Homo sapiens) (UniProt P46098+A5X5Y0+O95264+Q70Z44+Q8WXA8); experiment: Inhibition of 5HT3 receptor at 1 uM; format: protein-complex assay
[15] = molecular target: 5-hydroxytryptamine receptor 7 (Homo sapiens) (UniProt P34969); experiment: Inhibition of 5HT7 receptor at 1 uM
[16] = species on record: Homo sapiens; experiment: Inhibition of site 2 of sodium channel at 1 uM
[17] = molecular target: Prostaglandin G/H synthase 1 (Homo sapiens) (UniProt P23219); experiment: Inhibition of COX1 at 1 uM
[18] = molecular target: Prostaglandin G/H synthase 2 (Homo sapiens) (UniProt P35354); experiment: Inhibition of COX2 at 1 uM
[19] = molecular target: Endothelin-converting enzyme 1 (Homo sapiens) (UniProt P42892); experiment: Inhibition of ECE at 1 uM
[20] = molecular target: Epidermal growth factor receptor (Homo sapiens) (UniProt P00533); experiment: Inhibition of EGFR at 1 uM
[21] = species on record: Homo sapiens; experiment: Inhibition of phospholipase C at 1 uM
[22] = molecular target: Tyrosine 3-monooxygenase (Homo sapiens) (UniProt P07101); experiment: Inhibition of tyrosine hydroxylase at 1 uM
[23] = molecular target: Acetylcholinesterase (Homo sapiens) (UniProt P22303); experiment: Inhibition of acetylcholinesterase at 1 uM
[24] = tested on: Rattus norvegicus; experiment: Ability to recognize novel object in Sprague-Dawley rat at 1 mg/kg, sc after 24 hrs; format: functional, organism-based; design: dose 1 mg/kg
Summary of the method: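 Rats dosed subcutaneously 30 min before each of three experimental sessions. Discrimination between the novel and the familiar object was scored after a 24 h delay.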

[25] = Ratio of drug level in brain against plasma in rat by MBUA method after 60 min; format: ADME, organism-based; settings: brain and plasma
[26] = molecular target: Neuronal acetylcholine receptor subunit alpha-7 (Rattus norvegicus) (UniProt Q05941); experiment: Activity at alpha7 nAChR in Sprague-Dawley rat hippocampal neurons assessed as induction of MLA-inhibited desensitizing inward current at 0.3 uM relative to (-)-nicotine; format: functional, tissue-based; design: scale not given: the % may be the effect or the level left; settings: Hippocampus; summary of the method: as §1
[27] = Activity at alpha7-5HT3 chimera expressed in SHEP1 cells by FLIPR assay; format: functional, cell-based; settings: Homo sapiens, SH-EP1
Summary of the method: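 Cell-based FLIPR functional assay in SH-EP1 cells expressing the α7-5HT3 chimera. Values are the average of at least five experiments for most compounds.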

[28] = molecular target: Neuronal acetylcholine receptor subunit alpha-7 (Rattus norvegicus, UniProt Q05941); experiment: Displacement of [3H]MLA from alpha-7 nAChR in Sprague-Dawley rat brain homogenates; format: tissue-based
Summary of the method: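 Rat brain homogenate binding assay with [3H]MLA as radioligand. Values are the average of two or more experiments.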

[29] = molecular target: Neuronal acetylcholine receptor; alpha3/beta4 (Homo sapiens, UniProt P30926+P32297); experiment: Inhibition of alpha-3-beta-4 nAChR expressed in SHSY5Y cells by FLIPR assay; format: functional, cell-based, SH-SY5Y
Summary of the method: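 FLIPR cell-based functional assay in SH-SY5Y cells, which carry α3β4-containing ganglion-type nAChRs; tested for agonist and antagonist activity; IC50 in µM.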

[30] = molecular target: Cytochrome P450 2D6 (Homo sapiens, UniProt P10635); experiment: Inhibition of CYP2D6; format: ADME
[31] = Half life in human liver microsome; format: ADME; settings: liver microsomes
[32] = molecular target: Adenosine A2 receptor (Homo sapiens) (UniProt P29275+P29274); experiment: Inhibition of adenosine A2 receptor at 1 uM; format: protein assay
[33] = Metabolic stability in Sprague-Dawley rat liver microsomes after 1 hr; format: ADME, Microsome; settings: read-out: Stability
Summary of the method: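 Rat liver microsomes incubated with compound, in vitro metabolism; read-out is percent of parent remaining at 1 h.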

[34] = molecular target: Endothelin receptor type B (Homo sapiens) (UniProt P24530); experiment: Inhibition of human ETB receptor at 1 uM
[35] = molecular target: Glutamate [NMDA] receptor (Homo sapiens) (UniProt Q05586+Q12879+Q13224+O15399+O60391+Q14957+Q8TCU5); experiment: Inhibition of NMDA receptor at 1 uM; format: protein-complex assay
[36] = molecular target: Histamine H1 receptor (Homo sapiens) (UniProt P35367); experiment: Inhibition of central histamine H1 receptor at 1 uM
[37] = molecular target: Muscarinic acetylcholine receptor M4 (Homo sapiens) (UniProt P08173); experiment: Inhibition of M4 receptor at 1 uM
[38] = molecular target: Substance-P receptor (Homo sapiens) (UniProt P25103); experiment: Inhibition of NK1 receptor at 1 uM
[39] = molecular target: Kappa-type opioid receptor (Homo sapiens) (UniProt P41145); experiment: Inhibition of human kappa opioid receptor at 1 uM
[40] = molecular target: 5-hydroxytryptamine receptor 2A (Homo sapiens) (UniProt P28223); experiment: Inhibition of 5HT2A receptor at 1 uM
[41] = molecular target: 5-hydroxytryptamine receptor 2C (Homo sapiens) (UniProt P28335); experiment: Inhibition of 5HT2C receptor at 1 uM
Chain of 5-hydroxytryptamine receptor 2C (Homo sapiens) (P28335 whole entry): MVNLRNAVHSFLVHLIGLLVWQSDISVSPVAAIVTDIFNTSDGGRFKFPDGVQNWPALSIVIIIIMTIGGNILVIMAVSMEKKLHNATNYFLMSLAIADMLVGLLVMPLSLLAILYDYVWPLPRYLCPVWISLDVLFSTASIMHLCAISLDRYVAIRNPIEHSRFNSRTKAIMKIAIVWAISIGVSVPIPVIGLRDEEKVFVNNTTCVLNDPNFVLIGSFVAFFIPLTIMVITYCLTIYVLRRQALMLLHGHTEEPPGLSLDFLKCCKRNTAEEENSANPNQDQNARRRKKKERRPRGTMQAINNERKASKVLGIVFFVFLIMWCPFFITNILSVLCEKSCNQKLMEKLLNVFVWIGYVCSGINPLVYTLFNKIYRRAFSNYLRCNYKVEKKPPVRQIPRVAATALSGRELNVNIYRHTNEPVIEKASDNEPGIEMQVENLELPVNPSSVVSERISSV

Chain of Neuronal acetylcholine receptor subunit alpha-7 (Rattus norvegicus) (Q05941 whole entry): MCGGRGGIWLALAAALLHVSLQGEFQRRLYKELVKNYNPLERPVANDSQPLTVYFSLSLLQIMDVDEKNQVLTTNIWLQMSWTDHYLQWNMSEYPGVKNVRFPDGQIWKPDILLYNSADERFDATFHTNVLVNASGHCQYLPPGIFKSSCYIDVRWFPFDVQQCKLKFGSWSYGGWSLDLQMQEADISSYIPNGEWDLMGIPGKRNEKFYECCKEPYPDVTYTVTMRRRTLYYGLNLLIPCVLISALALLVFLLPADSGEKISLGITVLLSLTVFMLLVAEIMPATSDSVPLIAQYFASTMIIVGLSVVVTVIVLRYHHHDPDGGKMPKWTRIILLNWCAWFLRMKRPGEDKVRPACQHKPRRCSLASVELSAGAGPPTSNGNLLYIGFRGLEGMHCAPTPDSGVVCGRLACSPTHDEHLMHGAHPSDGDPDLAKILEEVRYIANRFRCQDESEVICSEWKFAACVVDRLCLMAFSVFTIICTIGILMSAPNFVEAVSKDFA
Chain of Kappa-type opioid receptor (Homo sapiens) (P41145 whole entry): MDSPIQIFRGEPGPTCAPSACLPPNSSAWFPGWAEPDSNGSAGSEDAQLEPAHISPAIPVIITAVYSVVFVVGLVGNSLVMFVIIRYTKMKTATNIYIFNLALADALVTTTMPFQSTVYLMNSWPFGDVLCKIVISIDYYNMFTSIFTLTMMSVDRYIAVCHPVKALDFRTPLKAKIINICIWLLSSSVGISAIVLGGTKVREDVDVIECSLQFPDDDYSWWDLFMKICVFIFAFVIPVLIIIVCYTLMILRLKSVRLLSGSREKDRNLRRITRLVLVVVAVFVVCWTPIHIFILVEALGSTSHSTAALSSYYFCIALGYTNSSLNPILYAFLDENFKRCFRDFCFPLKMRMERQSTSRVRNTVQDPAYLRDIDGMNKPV
Chain of Type-2 angiotensin II receptor (Homo sapiens) (P50052 whole entry): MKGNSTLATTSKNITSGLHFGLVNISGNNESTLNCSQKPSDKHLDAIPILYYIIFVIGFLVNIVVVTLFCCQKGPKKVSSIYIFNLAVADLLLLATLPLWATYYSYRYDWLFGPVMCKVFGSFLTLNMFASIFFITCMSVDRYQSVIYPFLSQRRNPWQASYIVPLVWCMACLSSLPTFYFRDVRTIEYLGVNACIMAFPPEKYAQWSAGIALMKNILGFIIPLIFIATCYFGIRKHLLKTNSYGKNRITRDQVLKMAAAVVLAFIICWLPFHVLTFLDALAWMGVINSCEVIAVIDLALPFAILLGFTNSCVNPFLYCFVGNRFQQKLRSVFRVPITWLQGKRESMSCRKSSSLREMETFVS
Chain of Endothelin receptor type B (Homo sapiens) (P24530 whole entry): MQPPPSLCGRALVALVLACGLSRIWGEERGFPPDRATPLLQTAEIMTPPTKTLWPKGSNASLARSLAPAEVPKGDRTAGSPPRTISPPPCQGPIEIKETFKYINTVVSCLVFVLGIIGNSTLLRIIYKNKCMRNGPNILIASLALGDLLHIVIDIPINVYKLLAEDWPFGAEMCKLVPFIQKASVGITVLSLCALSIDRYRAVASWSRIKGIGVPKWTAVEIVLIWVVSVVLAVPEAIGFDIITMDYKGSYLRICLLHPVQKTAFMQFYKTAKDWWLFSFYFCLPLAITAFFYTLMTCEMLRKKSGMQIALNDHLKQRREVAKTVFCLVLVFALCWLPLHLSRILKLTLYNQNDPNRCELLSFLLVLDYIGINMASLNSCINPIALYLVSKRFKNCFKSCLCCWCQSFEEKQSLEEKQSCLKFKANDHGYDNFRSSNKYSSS
Chain of Type-1 angiotensin II receptor (Homo sapiens) (P30556 whole entry): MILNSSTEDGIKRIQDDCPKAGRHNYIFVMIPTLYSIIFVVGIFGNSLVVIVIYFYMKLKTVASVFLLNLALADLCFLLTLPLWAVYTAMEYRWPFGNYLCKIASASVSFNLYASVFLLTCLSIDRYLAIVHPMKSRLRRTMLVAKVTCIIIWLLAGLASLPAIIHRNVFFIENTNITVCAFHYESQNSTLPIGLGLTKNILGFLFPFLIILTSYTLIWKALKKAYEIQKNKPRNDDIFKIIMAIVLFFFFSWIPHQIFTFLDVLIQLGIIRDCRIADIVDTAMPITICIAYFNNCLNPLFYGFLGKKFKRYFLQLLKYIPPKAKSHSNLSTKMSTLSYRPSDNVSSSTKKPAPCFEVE
Chain of Prostaglandin G/H synthase 2 (Homo sapiens) (P35354 whole entry): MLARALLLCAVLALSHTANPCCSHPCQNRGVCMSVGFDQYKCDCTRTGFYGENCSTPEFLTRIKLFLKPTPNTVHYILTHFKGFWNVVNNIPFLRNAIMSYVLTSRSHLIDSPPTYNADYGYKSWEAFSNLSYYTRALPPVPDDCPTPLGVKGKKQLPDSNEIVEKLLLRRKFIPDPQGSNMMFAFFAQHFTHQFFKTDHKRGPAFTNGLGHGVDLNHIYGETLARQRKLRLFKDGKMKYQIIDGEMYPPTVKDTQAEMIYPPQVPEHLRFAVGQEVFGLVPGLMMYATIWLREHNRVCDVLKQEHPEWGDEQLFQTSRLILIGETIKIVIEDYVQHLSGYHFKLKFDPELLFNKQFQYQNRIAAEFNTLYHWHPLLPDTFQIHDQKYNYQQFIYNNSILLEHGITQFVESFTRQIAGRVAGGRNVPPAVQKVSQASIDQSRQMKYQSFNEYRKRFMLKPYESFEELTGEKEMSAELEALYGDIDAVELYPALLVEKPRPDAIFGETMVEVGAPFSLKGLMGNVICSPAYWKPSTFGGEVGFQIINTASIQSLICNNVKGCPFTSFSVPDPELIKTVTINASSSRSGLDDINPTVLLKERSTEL
Chain of Histamine H1 receptor (Homo sapiens) (P35367 whole entry): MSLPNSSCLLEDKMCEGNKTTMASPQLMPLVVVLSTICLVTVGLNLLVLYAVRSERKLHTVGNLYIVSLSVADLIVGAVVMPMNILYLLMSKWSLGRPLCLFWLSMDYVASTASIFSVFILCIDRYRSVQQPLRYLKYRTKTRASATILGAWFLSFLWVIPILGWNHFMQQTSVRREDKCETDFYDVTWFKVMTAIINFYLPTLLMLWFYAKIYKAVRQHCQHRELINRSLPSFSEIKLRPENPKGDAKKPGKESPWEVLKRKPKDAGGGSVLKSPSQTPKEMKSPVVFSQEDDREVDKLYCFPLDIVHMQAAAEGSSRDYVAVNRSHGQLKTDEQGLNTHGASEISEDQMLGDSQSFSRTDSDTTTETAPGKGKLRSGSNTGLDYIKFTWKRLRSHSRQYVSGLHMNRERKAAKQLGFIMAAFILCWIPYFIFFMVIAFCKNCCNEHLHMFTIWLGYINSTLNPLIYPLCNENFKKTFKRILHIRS
Chain of Tyrosine 3-monooxygenase (Homo sapiens) (P07101 whole entry): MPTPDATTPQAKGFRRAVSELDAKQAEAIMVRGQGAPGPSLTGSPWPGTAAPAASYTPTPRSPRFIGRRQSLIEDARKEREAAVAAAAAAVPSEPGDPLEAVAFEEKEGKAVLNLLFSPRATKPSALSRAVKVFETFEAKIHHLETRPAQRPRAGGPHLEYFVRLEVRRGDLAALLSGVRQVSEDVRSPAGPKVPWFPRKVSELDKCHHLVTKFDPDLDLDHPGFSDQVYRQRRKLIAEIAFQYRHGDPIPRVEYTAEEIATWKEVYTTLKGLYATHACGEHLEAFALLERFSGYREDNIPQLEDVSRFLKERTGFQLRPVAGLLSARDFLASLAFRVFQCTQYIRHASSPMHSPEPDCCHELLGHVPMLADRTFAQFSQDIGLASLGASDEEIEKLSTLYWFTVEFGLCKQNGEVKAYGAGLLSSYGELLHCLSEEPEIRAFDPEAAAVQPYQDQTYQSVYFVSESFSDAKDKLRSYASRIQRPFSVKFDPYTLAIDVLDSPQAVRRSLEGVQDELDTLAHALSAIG
Chain of Beta-1 adrenergic receptor (Homo sapiens) (P08588 whole entry, looked up): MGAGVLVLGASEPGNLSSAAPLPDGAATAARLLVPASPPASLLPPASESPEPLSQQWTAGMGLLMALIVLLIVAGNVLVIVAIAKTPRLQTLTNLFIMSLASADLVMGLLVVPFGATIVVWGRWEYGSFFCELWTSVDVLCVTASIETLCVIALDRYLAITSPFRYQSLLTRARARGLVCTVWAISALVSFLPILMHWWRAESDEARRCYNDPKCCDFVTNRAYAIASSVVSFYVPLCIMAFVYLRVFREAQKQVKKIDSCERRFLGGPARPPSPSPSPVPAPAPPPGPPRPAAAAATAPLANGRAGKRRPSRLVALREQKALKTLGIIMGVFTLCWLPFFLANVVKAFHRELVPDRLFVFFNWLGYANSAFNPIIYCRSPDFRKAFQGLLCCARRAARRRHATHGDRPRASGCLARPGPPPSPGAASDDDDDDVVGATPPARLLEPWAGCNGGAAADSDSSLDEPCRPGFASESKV
Chain of Neuronal acetylcholine receptor subunit alpha-7 (Q05941 whole entry): as the sequence (Q05941 whole entry) above

## O=C(N[C@H]1CN2CCC1CC2)c1cc2ccoc2cn1 [PHA-543613]
[1]
  bioavailability: 63%
[2]
  clearance: 33.3 mL/min/kg
[3]
  Activity: 220%
[4]
  Activity: 51%
[5]
  inhibition: < 10%
[6]
  inhibition: 16%
[7]
  inhibition: < 10%
[8]
  inhibition: < 10%
[9]
  inhibition: < 10%
[10]
  inhibition: 10%
[11]
  inhibition: 10%
[12]
  inhibition: < 10%
[13]
  half-life: 40 min
[14]
  inhibition: 67%
[15]
  inhibition: < 10%
[16]
  inhibition: 13%
[17]
  inhibition: < 10%
[18]
  inhibition: 14%
[19]
  inhibition: < 10%
[20]
  inhibition: < 10%
[21]
  inhibition: < 10%
[22]
  inhibition: < 10%
[23]
  inhibition: < 10%
[24]
  Activity: Active
[25]
  Kp at 1 h: 1.5
[26]
  Activity: 34%
[27]
  EC50: 65 nM
[28]
  Ki: 8.8 nM
[29]
  IC50: > 100000 nM
[30]
  IC50: > 10000 nM
[31]
  half-life: > 120 min
[32]
  inhibition: < 10%
[33]
  remaining at 1 h: 55%
[34]
  inhibition: < 10%
[35]
  inhibition: 11%
[36]
  inhibition: < 10%
[37]
  inhibition: < 10%
[38]
  inhibition: 26%
[39]
  inhibition: < 10%
[40]
  inhibition: < 10%
[41]
  inhibition: < 10%
